Source: ChEMBL document CHEMBL2062426 (J Med Chem, 2012)

Columns and labels:
Neutrophil collagenase = Neutrophil collagenase (Homo sapiens, UniProt P22894); experiment: Inhibition of MMP8 using (7-methoxycoumarin-4-yl)acetyl-Pro-Leu-Gly-Leu-(3-(2,4-dinitrophenyl)-L-2,3-diaminopropionyl)Ala-Arg-NH2 as substrate incubated for 30 mins prior to substrate addition measured for 10 mins by fluorometry
Summary of the method: (§1)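 Activated MMP-8 or MMP-9 (2 nM) was preincubated with inhibitor (10 pM–1 mM) in 50 mM Tris-HCl pH 7.5 with 0.2 M NaCl, 5 mM CaCl2, 20 μM ZnSO4 and 0.05% Brij 35 at 37 °C for 30 min. Fluorogenic substrate (10 μL of 50 μM into 90 μL) was then added. Rates from the first 10 min were plotted against inhibitor concentration, and values are the mean of three experiments.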

[1] = biological target: Matrix metalloproteinase-9 (Homo sapiens, UniProt P14780); experiment: Inhibition of MMP9 using (7-methoxycoumarin-4-yl)acetyl-Pro-Leu-Gly-Leu-(3-(2,4-dinitrophenyl)-L-2,3-diaminopropionyl)Ala-Arg-NH2 as substrate incubated for 30 mins prior to substrate addition measured for 10 mins by fluorometry; summary of the method: as §1
Matrix metalloproteinase-9, sequence (P14780 whole entry): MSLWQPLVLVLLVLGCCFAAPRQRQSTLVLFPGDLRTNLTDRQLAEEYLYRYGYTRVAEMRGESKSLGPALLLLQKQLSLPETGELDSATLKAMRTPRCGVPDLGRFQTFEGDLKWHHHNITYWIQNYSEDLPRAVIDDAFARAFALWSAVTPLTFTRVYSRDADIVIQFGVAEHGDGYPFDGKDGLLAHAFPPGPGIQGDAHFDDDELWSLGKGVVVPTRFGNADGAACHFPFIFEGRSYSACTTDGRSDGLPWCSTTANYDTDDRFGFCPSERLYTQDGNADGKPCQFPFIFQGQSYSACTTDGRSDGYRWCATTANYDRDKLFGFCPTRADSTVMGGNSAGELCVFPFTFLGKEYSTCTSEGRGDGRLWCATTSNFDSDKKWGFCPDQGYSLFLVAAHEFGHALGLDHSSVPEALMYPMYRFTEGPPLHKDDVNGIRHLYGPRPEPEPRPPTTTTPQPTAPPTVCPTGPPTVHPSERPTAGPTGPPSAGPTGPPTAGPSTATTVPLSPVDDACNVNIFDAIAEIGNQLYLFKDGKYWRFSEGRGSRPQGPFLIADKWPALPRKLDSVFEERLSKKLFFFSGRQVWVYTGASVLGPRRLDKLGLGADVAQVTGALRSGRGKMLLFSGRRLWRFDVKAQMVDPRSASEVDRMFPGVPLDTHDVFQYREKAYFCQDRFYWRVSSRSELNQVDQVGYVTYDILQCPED

Collagenase 3 = Collagenase 3 (Homo sapiens, UniProt P45452); experiment: Inhibition of MMP13 using (7-methoxycoumarin-4-yl)acetyl-Pro-Leu-Gly-Leu-(3-(2,4-dinitrophenyl)-L-2,3-diaminopropionyl)Ala-Arg-NH2 as substrate incubated for 30 mins prior to substrate addition measured for 10 mins by fluorometry
[2] = biological target: 72 kDa type IV collagenase (Homo sapiens, UniProt P08253); experiment: Inhibition of MMP2 using (7-methoxycoumarin-4-yl)acetyl-Pro-Leu-Gly-Leu-(3-(2,4-dinitrophenyl)-L-2,3-diaminopropionyl)Ala-Arg-NH2 as substrate incubated for 30 mins prior to substrate addition measured for 10 mins by fluorometry
72 kDa type IV collagenase, sequence (P08253 whole entry): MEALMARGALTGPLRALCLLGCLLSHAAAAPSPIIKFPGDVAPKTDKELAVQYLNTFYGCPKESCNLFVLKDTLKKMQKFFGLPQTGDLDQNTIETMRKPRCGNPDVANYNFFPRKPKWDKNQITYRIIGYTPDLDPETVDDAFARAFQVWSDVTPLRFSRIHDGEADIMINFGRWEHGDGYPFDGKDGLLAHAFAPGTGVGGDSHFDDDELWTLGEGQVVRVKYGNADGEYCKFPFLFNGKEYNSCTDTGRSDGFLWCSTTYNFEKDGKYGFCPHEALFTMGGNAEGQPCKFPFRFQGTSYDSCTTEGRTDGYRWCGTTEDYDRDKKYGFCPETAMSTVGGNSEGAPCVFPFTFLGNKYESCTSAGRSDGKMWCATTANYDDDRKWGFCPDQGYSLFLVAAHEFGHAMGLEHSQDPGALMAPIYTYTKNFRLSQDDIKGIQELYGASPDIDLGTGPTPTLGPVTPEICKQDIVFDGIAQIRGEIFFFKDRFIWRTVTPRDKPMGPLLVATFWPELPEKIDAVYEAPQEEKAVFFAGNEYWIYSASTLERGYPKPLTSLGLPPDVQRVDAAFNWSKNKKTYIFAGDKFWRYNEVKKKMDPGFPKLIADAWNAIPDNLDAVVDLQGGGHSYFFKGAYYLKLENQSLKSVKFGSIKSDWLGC

Neutrophil collagenase, sequence (P22894 whole entry): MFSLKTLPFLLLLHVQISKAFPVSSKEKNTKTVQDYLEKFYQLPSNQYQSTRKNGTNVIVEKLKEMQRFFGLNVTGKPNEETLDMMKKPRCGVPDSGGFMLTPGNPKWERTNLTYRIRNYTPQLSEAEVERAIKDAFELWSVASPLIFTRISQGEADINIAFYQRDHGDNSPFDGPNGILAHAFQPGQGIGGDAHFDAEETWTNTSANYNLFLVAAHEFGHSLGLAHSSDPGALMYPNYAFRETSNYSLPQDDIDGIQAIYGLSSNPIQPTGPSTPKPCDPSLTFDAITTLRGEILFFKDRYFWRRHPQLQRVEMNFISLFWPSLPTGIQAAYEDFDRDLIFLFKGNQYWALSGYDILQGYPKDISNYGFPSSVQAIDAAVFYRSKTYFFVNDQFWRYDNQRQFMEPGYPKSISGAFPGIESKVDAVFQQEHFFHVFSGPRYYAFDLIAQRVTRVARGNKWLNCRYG

| IC50 (Neutrophil collagenase) [nM] | IC50 [1] [nM] | IC50 (Collagenase 3) [nM] | IC50 [2] [nM] | Structure (SMILES) |
| --- | --- | --- | --- | --- |
| 58 | 43 | 18 | 30 | COc1ccc(S(=O)(=O)N(Cc2ccc(OCCOCCOCCOCCOCc3cn([C@@H]4O[C@H](CO)[C@@H](O)[C@H](O)[C@H]4F)nn3)cc2)[C@@H](C(=O)NO)C(C)C)cc1 |
| 5 | 5 | 4 | 4 | COc1ccc(S(=O)(=O)N(Cc2ccc(OCCOCCOCCOCCOCc3cn(CCOCCOCCOCCF)nn3)cc2)[C@@H](C(=O)NO)C(C)C)cc1 |
| 14 | 2 | 10 | 5 | C#CCN([C@@H](C(=O)NO)C(C)C)S(=O)(=O)c1ccc(OC)cc1 |
| 8 | 7 | 5 | 107 | COc1ccc(S(=O)(=O)N(Cc2cn(CCOS(=O)(=O)c3ccc(C)cc3)nn2)[C@@H](C(=O)NO)C(C)C)cc1 |
